According to publication PMC5028280 (Neuropharmacology, 2016):
pEC50, pIC50, pKi: −log10 of the molar value.

Tests used:
male ICR mice [1] = experiment: FOB, cannabinoid receptor antagonism of 3 mg/kg JWH-018 effects; type: in vivo, mouse; settings: rimonabant/vehicle and SR144528/vehicle groups; all mice
5-HT2B [2] = target: T1, 5-HT2B (Homo sapiens, UniProt P41595); experiment: NIMH PDSP secondary binding assay, 5-HT2B; settings: read-out: 5-HT2B binding affinity Ki; mean of 3 replications
hERG = hERG (Homo sapiens, UniProt Q12809); experiment: hERG channel assay; type: cell-based; settings: inhibition of hERG channels, mean of 3 replicates; for pEC50: read-out: hERG Channels EC50
Chain of hERG (Q12809 whole entry, the tested form may be a part): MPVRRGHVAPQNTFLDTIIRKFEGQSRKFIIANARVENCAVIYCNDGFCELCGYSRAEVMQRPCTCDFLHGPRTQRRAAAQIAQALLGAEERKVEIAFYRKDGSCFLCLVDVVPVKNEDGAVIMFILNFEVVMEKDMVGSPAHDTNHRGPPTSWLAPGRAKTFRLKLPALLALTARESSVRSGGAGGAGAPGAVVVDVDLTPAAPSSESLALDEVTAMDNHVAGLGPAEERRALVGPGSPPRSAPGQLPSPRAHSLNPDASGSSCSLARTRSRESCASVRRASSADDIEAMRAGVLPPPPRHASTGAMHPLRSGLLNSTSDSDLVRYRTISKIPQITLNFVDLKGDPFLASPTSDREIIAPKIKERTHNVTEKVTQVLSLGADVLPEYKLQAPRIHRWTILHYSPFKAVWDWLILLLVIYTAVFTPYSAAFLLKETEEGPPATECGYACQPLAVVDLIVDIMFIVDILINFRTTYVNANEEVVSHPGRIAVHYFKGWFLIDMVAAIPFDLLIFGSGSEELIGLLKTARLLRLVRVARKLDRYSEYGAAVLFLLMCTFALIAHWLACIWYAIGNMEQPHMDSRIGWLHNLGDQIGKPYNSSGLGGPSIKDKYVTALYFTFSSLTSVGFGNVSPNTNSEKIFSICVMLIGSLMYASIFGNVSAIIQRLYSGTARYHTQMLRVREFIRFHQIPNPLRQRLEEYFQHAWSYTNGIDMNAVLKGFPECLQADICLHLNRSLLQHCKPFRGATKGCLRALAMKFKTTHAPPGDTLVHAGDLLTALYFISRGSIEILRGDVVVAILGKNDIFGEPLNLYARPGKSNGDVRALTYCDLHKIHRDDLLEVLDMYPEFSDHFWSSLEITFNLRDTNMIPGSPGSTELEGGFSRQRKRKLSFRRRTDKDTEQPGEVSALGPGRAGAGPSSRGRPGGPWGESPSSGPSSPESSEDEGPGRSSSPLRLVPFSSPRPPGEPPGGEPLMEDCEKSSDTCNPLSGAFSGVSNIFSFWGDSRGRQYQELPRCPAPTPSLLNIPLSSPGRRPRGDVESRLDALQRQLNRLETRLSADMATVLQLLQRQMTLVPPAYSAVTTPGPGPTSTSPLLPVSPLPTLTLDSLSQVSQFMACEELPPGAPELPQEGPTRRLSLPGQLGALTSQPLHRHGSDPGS

male ICR mice [3] = experiment: Functional observational battery; type: in vivo, mouse; settings: i.v.; for FOB Home cage activity: doses with significant differences vs vehicle: CNS Activity domain, ↓ decrease vs vehicle, N = 6/dose; for FOB Tail elevation: doses with significant differences vs vehicle / FOB Tonus: doses with significant differences vs vehicle: CNS Excitability domain, ↑ increase vs vehicle; for FOB Forelimb placing: doses with significant differences vs vehicle / FOB Gait: doses with significant differences vs vehicle / FOB Muscle tone: doses with significant differences vs vehicle / FOB Posture: doses with significant differences vs vehicle: Muscle tone/Equilibrium domain; for FOB Approach response: doses with significant differences vs vehicle / FOB Startle response: doses with significant differences vs vehicle: Sensorimotor Reactivity domain
Summary of the method: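 Male ICR mice, each given one dose only, n=6 per dose; housed at 20–22°C on a 12-h light/dark cycle with food ad libitum. Approach and startle after observer interference were scored as categorical measures. Each compound's vehicle group was pooled into one vehicle group, and each dose was compared with it. Tests: Fisher's exact (categorical), Kruskal-Wallis (ordinal), one-way ANOVA (continuous).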

5-HT2B [4] = target: T1, 5-HT2B; experiment: 5-HT2B antagonism functional assay; type: cell-based; settings: mean of 3 replicates; for pIC50: read-out: 5-HT2B Antagonism IC50
male C57/Bl6J mice [5] = experiment: Drug discrimination, mice trained to discriminate 0.3 mg/kg JWH-018 from vehicle; type: in vivo, mouse; settings: for Response rates compared to vehicle: 1 mg/kg JWH-018, 10 mg/kg THC, JWH-073 across the dose range tested; for Fold less potent than JWH-018 in JWH-018 discrimination: from ED50 values; for ED50 for substitution for the 0.3 mg/kg JWH-018 training dose / Substitution for the 0.3 mg/kg JWH-018 training dose: i.p.; for ED50 for substitution for the 0.3 mg/kg JWH-018 training dose: 30 min before session; for Substitution for the 0.3 mg/kg JWH-018 training dose: percentage of responses on JWH-018-associated lever
[6] = Urinary metabolite identification; type: in vivo, mouse; settings: II = glucuronic acid conjugate; X = identified
5-HT2C = target: T2, 5-HT2C (Homo sapiens, UniProt P28335); experiment: NIMH PDSP secondary binding assay, 5-HT2C; settings: read-out: 5-HT2C binding affinity Ki; mean of 3 replications
T2 sequence (P28335 33-458): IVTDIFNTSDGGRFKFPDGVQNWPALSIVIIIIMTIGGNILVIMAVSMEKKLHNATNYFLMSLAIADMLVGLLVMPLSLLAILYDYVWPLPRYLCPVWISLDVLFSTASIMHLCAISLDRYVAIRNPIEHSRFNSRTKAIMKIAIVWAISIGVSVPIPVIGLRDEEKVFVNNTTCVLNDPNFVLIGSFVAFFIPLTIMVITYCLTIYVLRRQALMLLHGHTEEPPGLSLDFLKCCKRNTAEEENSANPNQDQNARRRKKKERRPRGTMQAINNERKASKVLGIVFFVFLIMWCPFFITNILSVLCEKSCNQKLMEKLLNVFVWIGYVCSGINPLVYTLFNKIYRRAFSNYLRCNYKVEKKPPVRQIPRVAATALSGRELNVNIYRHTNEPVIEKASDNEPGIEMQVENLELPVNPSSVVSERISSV

5-HT6 = 5-HT6 (Homo sapiens, UniProt P50406); experiment: NIMH PDSP secondary binding assay, 5-HT6; settings: read-out: 5-HT6 binding affinity Ki; mean of 3 replications
Chain of 5-HT6 (P50406 whole entry): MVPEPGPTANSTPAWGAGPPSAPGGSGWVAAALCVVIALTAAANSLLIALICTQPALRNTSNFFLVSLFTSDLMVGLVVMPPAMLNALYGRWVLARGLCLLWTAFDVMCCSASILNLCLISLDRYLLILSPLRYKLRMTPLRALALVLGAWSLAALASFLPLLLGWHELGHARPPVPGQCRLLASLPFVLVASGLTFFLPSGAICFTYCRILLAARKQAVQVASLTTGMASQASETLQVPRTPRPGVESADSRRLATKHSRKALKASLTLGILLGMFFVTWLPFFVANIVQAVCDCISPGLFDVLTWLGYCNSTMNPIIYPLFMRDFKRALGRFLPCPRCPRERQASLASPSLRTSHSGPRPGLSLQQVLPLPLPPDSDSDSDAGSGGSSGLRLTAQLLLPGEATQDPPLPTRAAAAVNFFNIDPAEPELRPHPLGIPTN

male C57/Bl6J mice [7] = experiment: Drug discrimination, mice trained to discriminate 5.6 mg/kg THC from vehicle; type: in vivo, mouse
[8] = categorical, ---- no significant effect
[9] = Autonomic Effects domain, categorical, ---- no significant effect

T1 sequence (P41595 whole entry): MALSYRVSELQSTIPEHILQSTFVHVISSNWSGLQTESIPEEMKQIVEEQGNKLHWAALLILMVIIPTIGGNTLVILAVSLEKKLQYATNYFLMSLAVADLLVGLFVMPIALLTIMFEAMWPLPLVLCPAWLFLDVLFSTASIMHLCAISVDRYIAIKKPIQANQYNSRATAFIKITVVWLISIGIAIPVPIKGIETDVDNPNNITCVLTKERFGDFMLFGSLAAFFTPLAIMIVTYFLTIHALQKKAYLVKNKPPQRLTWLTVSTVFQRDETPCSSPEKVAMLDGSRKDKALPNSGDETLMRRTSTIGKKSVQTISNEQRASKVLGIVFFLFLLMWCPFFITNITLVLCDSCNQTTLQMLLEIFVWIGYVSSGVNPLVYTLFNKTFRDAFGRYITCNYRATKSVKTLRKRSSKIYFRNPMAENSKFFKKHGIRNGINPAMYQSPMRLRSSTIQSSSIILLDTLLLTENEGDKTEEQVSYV

Row | Molecule | pKi (5-HT2B [2]) | hERG Channels Emax (hERG) | pEC50 (hERG) | FOB Home cage activity: doses with significant differences vs vehicle (male ICR mice [3]) | FOB Gait: doses with significant differences vs vehicle (male ICR mice [3]; [8]) | FOB Muscle tone: doses with significant differences vs vehicle (male ICR mice [3]; [8]) | FOB Posture: doses with significant differences vs vehicle (male ICR mice [3]; [8]) | FOB Approach response: doses with significant differences vs vehicle (male ICR mice [3]; [8]) | FOB Startle response: doses with significant differences vs vehicle (male ICR mice [3]; [8]) | 5-HT2B Antagonism Emax (5-HT2B [4]) | pIC50 (5-HT2B [4]) | Substitution for the 0.3 mg/kg JWH-018 training dose (male C57/Bl6J mice [5]) | further results
1 | SR144528 [reference compound] |  |  |  |  |  |  |  |  |  |  |  |  | FOB selected measures, antagonist 3 mg/kg i.p. plus vehicle (male ICR mice [1]): Normal responses
2 | CCCCn1cc(C(=O)c2cccc3ccccc23)c2ccccc21 [JWH-073] | 6.74 | 59% | 5.01 | ↓ (0.3-3) mg/kg | (0.3-3) mg/kg | (1-3) mg/kg | (1-3) mg/kg | (1-3) mg/kg | (3) mg/kg | 100% | 4.71 | fully and dose-dependently substituted | FOB Tail elevation: doses with significant differences vs vehicle (male ICR mice [3]; ---- no significant effect): ↑ (1) mg/kg; FOB Forelimb placing: doses with significant differences vs vehicle (male ICR mice [3]; [8]): (0.3) mg/kg; Response rates compared to vehicle (male C57/Bl6J mice [5]): significant decreases were not observed; Fold less potent than JWH-018 in JWH-018 discrimination (male C57/Bl6J mice [5]): about 5 fold; ED50 for substitution for the 0.3 mg/kg JWH-018 training dose (male C57/Bl6J mice [5]): 2.11 µmol/kg
3 | CCCCCn1cc(C(=O)c2ccc(CC)c3ccccc23)c2ccccc21 [JWH-210] |  | lacked efficacy |  | ↓ (0.1-3) mg/kg | (0.1-3) mg/kg | (0.3-3) mg/kg | (0.1-3) mg/kg |  | (0.3-3) mg/kg | 100% | 2.54 |  | Monohydroxylation metabolite in urine, phase II [6]: no monohydroxyl glucuronide was observed; hERG Channels EC50 (hERG): Not active; FOB Exophthalmus: doses with significant differences vs vehicle (male ICR mice [3]; [9]): (0.3) mg/kg
4 | CCCCCn1cc(C(=O)Cc2ccccc2)c2ccccc21 [JWH-167] | 5.90 | 81% | 4.86 | ↓ (3-30) mg/kg | (3-30) mg/kg | (3-30) mg/kg | (1-30) mg/kg | (3-30) mg/kg | (3-30) mg/kg | 100% | 4.32 |  | FOB Exophthalmus: doses with significant differences vs vehicle (male ICR mice [3]; [9]): (1) mg/kg; FOB Piloerection: doses with significant differences vs vehicle (male ICR mice [3]; [9]): (10-30) mg/kg; FOB Tonus: doses with significant differences vs vehicle (male ICR mice [3]; ---- no significant effect): ↑ (10) mg/kg; FOB Forelimb placing: doses with significant differences vs vehicle (male ICR mice [3]; [8]): (10-30) mg/kg; pKi (5-HT2C): 5.32
5 | CCCCCn1cc(C(=O)c2ccc(OC)c3ccccc23)c2ccccc21 [JWH-081] |  | lacked efficacy |  | ↓ (0.1-1) mg/kg | (0.3-1) mg/kg | (0.3) mg/kg | (0.3-1) mg/kg | (1) mg/kg | (1) mg/kg |  |  |  | hERG Channels EC50 (hERG): Not active; 5-HT2B Antagonism IC50 (5-HT2B [4]): Not active
6 | O=C(c1cccc2ccccc12)c1cn(CCCCCF)c2ccccc12 [AM-2201] | 6.72 | 70% | 5.47 | ↓ (0.03-1) mg/kg |  | (0.1-1) mg/kg | (0.03-1) mg/kg | (0.1-1) mg/kg |  | 100% | 4.62 |  | pKi (5-HT6): 6.16; FOB Tonus: doses with significant differences vs vehicle (male ICR mice [3]; ---- no significant effect): ↑ (0.3-1) mg/kg
7 | Cc1c(C(=O)NN2CCCCC2)nn(-c2ccc(Cl)cc2Cl)c1-c1ccc(Cl)cc1 [rimonabant] |  |  |  |  |  |  |  |  |  |  |  |  | Response rates in antagonism tests (male C57/Bl6J mice [5]; 3 mg/kg antagonist with vehicle or 0.3 mg/kg JWH-018): significantly decreased
8 | CN1CCN2c3ccccc3Cc3ccccc3C2C1 (centres unmarked) [mianserin] |  |  |  |  |  |  |  |  |  |  |  | failed to substitute for or antagonize | Responding on the JWH-018 lever, 3 mg/kg mianserin co-administered with 0.3 mg/kg JWH-018 (male C57/Bl6J mice [5]; compared to 0.3 mg/kg JWH-018 alone): significantly decreased; Responding on the JWH-018 lever, 3 mg/kg mianserin (plus vehicle) (male C57/Bl6J mice [5]; compared to vehicle alone): significantly increased; Substitution of the JWH-018 training dose (0.3 mg/kg), mianserin at doses up 1 mg/kg (male C57/Bl6J mice [5]; mianserin plus 0.3 mg/kg JWH-018): not altered; Overall response rate, mianserin 1 and 3 mg/kg administered with JWH-018 (male C57/Bl6J mice [5]; mouse, in vivo): significantly suppressed; Percentage of THC-lever responding, mianserin 0.1, 0.3, and 3 mg/kg (male C57/Bl6J mice [7]; co-administered with either vehicle or 5.6 mg/kg THC): did not alter this pattern; Percentage of THC-lever responding, 1 mg/kg mianserin plus 5.6 mg/kg THC (male C57/Bl6J mice [7]; compared to 5.6 mg/kg THC alone): significantly lower; Substitution for THC in mice trained to discriminate THC (male C57/Bl6J mice [7]; mianserin tested alone, i.p.): did not substitute; Overall responding on both levers (response rate), 3 mg/kg mianserin (male C57/Bl6J mice [7]; with vehicle or THC): significantly suppressed
9 | CCCCCc1cc(O)c2c(c1)OC(C)(C)[C@@H]1CCC(C)=C[C@@H]21 [THC, Δ^9-tetrahydrocannabinol, reference compound] | 6.12 |  |  | ↓ (0.3-10) mg/kg |  |  | (3-10) mg/kg |  |  |  |  | fully and dose-dependently substituted | FOB Tail elevation: doses with significant differences vs vehicle (male ICR mice [3]; ---- no significant effect): ↑ (3) mg/kg; Response rates compared to vehicle (male C57/Bl6J mice [5]): significantly decreased response rates; Fold less potent than JWH-018 in JWH-018 discrimination (male C57/Bl6J mice [5]): ~10 fold; ED50 for substitution for the 0.3 mg/kg JWH-018 training dose (male C57/Bl6J mice [5]): 4.08 µmol/kg
